ChEMBL document CHEMBL1649298, “Correlation between vancomycin MIC values and those of other agents against gram-positive bacteria among patients with bloodstream infections caused by methicillin-resistant Staphylococcus aureus” (2009)
≈ marks a conversion by molar mass, not a printed value.

Tests used:
Type in all cases: functional
Staphylococcus aureus [1] = assay: Antibacterial activity against methicillin-resistant Staphylococcus aureus isolated form patient blood measured after 18 to 24 hrs on day 1 post isolation by Etest
How it was run: (§1)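 MRSA bloodstream isolates came from 120 patients at a tertiary care hospital between January 2005 and May 2007. MICs were read by Etest. Each patient's isolates were grouped as day 1 (index) or post-day 1 (subsequent).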

Staphylococcus aureus [2] = assay: microbe, parasite or virus in culture
Staphylococcus aureus [3] = assay: Antibacterial activity against methicillin-resistant Staphylococcus aureus isolated form patient blood measured after 18 to 24 hrs on day 1 isolation by Etest; how it was run: as §1

| Compound | MIC (Staphylococcus aureus [1]) [µg/mL] | MIC50 (Staphylococcus aureus [1]) [µg/mL] | MIC90 (Staphylococcus aureus [1]) [µg/mL] | MIC (Staphylococcus aureus [2]) [µg/mL] | MIC50 (Staphylococcus aureus [2]) [µg/mL] | MIC90 (Staphylococcus aureus [2]) [µg/mL] | MIC (Staphylococcus aureus [3]) [µg/mL] | MIC50 (Staphylococcus aureus [3]) [µg/mL] | MIC90 (Staphylococcus aureus [3]) [µg/mL] |
| --- | --- | --- | --- | --- | --- | --- | --- | --- | --- |
| CCCCCCCCCC(=O)N[C@@H](Cc1c[nH]c2ccccc12)C(=O)N[C@H](CC(N)=O)C(=O)N[C@@H](CC(=O)O)C(=O)N[C@@H]1C(=O)NCC(=O)N[C@@H](CCCN)C(=O)N[C@@H](CC(=O)O)C(=O)N[C@H](C)C(=O)N[C@@H](CC(=O)O)C(=O)NCC(=O)N[C@H](CO)C(=O)N[C@@H]([C@H](C)CC(=O)O)C(=O)N[C@@H](CC(=O)c2ccccc2N)C(=O)O[C@@H]1C | 0.19 (≈ 0.117 µM) | 0.5 (≈ 0.309 µM) | 1 (≈ 0.617 µM) | 0.13 (≈ 0.0802 µM) | 0.38 (≈ 0.234 µM) | 0.75 (≈ 0.463 µM) | 0.13 (≈ 0.0802 µM) | 0.5 (≈ 0.309 µM) | 0.75 (≈ 0.463 µM) |
| CC(=O)NC[C@H]1CN(c2ccc(N3CCOCC3)c(F)c2)C(=O)O1 [LINEZOLID] | 0.38 (≈ 1.13 µM) | 1 (≈ 2.96 µM) | 1.5 (≈ 4.45 µM) | 0.75 (≈ 2.22 µM) | 0.75 (≈ 2.22 µM) | 1 (≈ 2.96 µM) | 0.38 (≈ 1.13 µM) | 0.75 (≈ 2.22 µM) | 1.5 (≈ 4.45 µM) |
| CN(C)c1cc(NC(=O)CNC(C)(C)C)c(O)c2c1C[C@H]1C[C@H]3[C@H](N(C)C)C(O)=C(C(N)=O)C(=O)[C@@]3(O)C(O)=C1C2=O [TIGECYCLINE] | 0.09 (≈ 0.154 µM) | 0.19 (≈ 0.324 µM) | 0.25 (≈ 0.427 µM) | 0.09 (≈ 0.154 µM) | 0.13 (≈ 0.222 µM) | 0.2 (≈ 0.341 µM) | 0.09 (≈ 0.154 µM) | 0.19 (≈ 0.324 µM) | 0.25 (≈ 0.427 µM) |
| CN[C@H](CC(C)C)C(=O)N[C@H]1C(=O)N[C@@H](CC(N)=O)C(=O)N[C@H]2C(=O)N[C@H]3C(=O)N[C@H](C(=O)N[C@H](C(=O)O)c4cc(O)cc(O)c4-c4cc3ccc4O)[C@H](O)c3ccc(c(Cl)c3)Oc3cc2cc(c3O[C@@H]2O[C@H](CO)[C@@H](O)[C@H](O)[C@H]2O[C@H]2C[C@](C)(N)[C@H](O)[C@H](C)O2)Oc2ccc(cc2Cl)[C@H]1O [VANCOMYCIN] | – | 1.5 (≈ 1.04 µM) | 2 (≈ 1.38 µM) | – | – | – | – | 1.5 (≈ 1.04 µM) | 1.5 (≈ 1.04 µM) |
